In experiment [1] the target is T1, Nitric oxide synthase, inducible (Mus musculus, UniProt P29477).
T1 sequence (P29477 whole entry): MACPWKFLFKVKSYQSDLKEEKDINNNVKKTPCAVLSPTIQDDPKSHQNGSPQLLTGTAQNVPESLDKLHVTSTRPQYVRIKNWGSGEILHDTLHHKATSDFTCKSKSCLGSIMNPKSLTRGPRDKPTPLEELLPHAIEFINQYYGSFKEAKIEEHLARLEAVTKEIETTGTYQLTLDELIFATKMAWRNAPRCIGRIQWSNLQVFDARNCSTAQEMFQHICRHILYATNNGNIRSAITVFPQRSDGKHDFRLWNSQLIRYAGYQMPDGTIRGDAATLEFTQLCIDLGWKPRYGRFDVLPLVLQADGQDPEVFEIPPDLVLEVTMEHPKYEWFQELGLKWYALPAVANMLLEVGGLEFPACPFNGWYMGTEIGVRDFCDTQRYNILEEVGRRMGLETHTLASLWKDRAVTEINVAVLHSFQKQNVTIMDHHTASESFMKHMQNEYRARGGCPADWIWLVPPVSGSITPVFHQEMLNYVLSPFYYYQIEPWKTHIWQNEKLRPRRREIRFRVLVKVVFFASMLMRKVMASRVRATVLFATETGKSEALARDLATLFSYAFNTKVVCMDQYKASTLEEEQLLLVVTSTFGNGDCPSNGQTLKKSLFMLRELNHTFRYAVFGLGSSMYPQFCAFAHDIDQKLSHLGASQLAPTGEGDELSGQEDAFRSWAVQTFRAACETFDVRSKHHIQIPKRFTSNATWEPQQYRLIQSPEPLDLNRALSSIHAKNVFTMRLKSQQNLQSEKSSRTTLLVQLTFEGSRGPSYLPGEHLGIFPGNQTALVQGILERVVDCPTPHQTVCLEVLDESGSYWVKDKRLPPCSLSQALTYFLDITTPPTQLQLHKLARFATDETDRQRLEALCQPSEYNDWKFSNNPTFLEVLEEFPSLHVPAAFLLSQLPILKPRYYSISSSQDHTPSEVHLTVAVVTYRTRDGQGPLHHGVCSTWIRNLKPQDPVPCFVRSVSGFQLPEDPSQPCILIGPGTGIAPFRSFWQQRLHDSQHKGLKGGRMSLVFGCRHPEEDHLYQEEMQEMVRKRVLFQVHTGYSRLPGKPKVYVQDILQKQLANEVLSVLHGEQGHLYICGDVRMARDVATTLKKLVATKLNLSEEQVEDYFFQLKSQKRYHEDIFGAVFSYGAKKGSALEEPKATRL
Put plainly: Inhibitory concentration against mouse inducible nitric oxide synthase (iNOS). The method in brief:
(§1)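 Citrulline formation: 20 mM HEPES pH 7.4, 50 μM L-arginine with 0.05 μCi [14C]-L-arginine, 4 μM FAD/FMN/H4B, 1 mM DTT, 1 mg/mL BSA, varied inhibitor; nNOS 12.5 nM, eNOS 25 nM (both plus 1 mM CaCl2, 15 μg/mL calmodulin), iNOS 2.5 nM (mouse, His6-tagged). Initiated with NADPH, 10 min room temperature, stopped pH 5.5 EDTA; [14C]-citrulline separated on Dowex cation exchange, scintillation counted; duplicate.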

The next experiment deals with T2, Nitric oxide synthase 3 (Homo sapiens, UniProt P29474).
T2 sequence (P29474 whole entry): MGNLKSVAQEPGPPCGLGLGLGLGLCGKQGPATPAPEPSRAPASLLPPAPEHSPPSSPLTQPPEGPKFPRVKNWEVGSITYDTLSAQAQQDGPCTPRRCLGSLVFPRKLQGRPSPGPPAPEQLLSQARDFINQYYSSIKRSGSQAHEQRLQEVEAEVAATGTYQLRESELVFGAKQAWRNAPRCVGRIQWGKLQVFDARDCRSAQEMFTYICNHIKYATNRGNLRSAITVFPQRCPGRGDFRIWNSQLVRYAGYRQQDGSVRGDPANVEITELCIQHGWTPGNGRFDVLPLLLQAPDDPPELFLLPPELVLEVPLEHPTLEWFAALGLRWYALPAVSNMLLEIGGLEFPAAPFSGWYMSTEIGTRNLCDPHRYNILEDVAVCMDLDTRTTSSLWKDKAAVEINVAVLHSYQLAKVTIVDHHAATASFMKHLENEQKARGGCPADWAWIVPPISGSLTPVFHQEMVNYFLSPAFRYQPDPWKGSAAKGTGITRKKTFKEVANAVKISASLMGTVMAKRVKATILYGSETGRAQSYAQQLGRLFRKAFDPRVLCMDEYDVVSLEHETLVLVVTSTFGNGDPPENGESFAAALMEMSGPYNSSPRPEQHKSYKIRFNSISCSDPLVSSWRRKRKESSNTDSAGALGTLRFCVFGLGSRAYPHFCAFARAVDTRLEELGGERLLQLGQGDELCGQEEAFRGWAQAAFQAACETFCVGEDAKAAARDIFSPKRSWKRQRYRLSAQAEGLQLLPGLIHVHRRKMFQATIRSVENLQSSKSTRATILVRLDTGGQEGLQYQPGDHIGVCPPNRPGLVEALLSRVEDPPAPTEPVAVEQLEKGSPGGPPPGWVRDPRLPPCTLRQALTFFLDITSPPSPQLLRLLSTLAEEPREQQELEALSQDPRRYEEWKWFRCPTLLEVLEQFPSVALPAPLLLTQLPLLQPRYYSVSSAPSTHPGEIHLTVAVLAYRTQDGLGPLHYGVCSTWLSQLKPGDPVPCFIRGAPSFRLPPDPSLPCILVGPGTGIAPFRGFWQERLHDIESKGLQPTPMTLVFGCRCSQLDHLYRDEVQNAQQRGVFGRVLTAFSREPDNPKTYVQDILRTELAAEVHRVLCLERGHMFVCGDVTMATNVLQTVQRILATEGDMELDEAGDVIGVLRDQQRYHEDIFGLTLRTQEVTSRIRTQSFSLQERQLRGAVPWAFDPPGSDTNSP
Put plainly: Inhibitory concentration against mammalian endothelial nitric oxide synthase (eNOS). The method in brief: as §1

Experiment [2] addresses T1, Nitric oxide synthase, inducible. Put plainly: Effective concentration against NADPH oxidase activity of iNOS. The method in brief:
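Mouse His6-tagged iNOS (E. coli BL21-DE3 expressed, Ni-NTA purified), 0.5 μM, in 40 mM HEPES pH 7.4 with 0.3 mM DTT, 4 μM each FAD/FMN/H4B, 10 units/mL catalase and SOD, varied analogue concentrations; started with 0.1 mM NADPH. NADPH oxidation rate followed as absorbance drop at 340 nm, 37 °C, triplicate; EC50 for decreased oxidase activity.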

The target in a further experiment is Nitric oxide synthase 1 (Homo sapiens, UniProt P29475). Put plainly: Inhibitory concentration against mammalian Neuronal nitric oxide synthase (nNOS). The method in brief:
as §1

SMILES strings stand for the structures.

Nitric oxide synthase 1, sequence (P29475 whole entry): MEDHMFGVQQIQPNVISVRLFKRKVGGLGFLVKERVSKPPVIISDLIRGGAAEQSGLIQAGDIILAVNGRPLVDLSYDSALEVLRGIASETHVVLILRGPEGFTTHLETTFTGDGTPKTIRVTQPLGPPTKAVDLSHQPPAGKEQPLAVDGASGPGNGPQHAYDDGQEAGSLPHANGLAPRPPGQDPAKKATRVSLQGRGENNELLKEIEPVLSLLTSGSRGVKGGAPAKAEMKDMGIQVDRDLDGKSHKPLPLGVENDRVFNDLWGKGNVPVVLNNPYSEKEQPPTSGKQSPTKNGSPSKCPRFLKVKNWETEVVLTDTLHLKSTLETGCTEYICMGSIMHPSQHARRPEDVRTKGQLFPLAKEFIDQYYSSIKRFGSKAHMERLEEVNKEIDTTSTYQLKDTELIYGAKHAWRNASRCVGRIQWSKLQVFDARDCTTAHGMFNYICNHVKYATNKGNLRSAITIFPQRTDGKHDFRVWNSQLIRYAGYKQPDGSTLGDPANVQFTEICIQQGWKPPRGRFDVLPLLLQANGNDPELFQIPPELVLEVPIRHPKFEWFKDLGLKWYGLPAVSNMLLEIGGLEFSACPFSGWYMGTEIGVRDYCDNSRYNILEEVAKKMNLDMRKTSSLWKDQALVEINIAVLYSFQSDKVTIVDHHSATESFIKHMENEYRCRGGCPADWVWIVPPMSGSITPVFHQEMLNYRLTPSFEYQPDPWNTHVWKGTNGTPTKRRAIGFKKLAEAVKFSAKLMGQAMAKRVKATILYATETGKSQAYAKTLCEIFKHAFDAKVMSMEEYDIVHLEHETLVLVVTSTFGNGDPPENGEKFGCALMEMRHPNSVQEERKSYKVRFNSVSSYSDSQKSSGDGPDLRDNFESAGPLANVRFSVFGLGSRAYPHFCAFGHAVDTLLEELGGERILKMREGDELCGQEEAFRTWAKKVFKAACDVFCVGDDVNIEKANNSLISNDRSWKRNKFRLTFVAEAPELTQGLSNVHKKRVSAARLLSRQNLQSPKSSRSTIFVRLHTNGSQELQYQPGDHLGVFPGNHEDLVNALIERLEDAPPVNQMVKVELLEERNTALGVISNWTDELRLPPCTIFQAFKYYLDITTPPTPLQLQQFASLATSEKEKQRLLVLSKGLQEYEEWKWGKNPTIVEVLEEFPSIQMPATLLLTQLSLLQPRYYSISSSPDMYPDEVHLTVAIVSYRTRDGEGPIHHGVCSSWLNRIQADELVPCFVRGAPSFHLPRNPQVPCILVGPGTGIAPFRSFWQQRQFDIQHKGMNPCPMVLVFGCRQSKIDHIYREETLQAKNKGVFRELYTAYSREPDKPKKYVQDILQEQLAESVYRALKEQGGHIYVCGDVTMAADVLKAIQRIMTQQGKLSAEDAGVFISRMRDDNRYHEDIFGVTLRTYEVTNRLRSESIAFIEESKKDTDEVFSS

Turning to `CS/C(=N/N)NCCC[C@H](N)C(=O)O`, the concentration for half-maximal inhibition (IC50) is 320 µM in experiment [1], 752 µM on Nitric oxide synthase 3 and 327 µM at Nitric oxide synthase 1. The compound further came in with a Ki in experiment [1] of 58 µM. Further, the EC50 in experiment [2] stood at 180 µM.
Take `NNC(=S)NCCC[C@H](N)C(=O)O`: the values for the IC50 (in experiment [1]; against Nitric oxide synthase 3; against Nitric oxide synthase 1) were 3710 µM, 3060 µM and 1620 µM, respectively. The compound further displayed an inhibitory constant (Ki) in experiment [1] of 202 µM. The response in experiment [2] was half-maximal at 190 µM (EC50).
With `CS/C(=N/O)NCCC[C@H](N)C(=O)O`, the results for the IC50 (in experiment [1]; on Nitric oxide synthase 3; at Nitric oxide synthase 1) were 13 µM, 19.7 µM and 6.7 µM, respectively. The inhibition constant (Ki) in experiment [1] was 7 µM. Moreover, in experiment [2], the half-maximal effective concentration (EC50) worked out at 6.6 µM.

Values taken from ChEMBL document CHEMBL1132646, “Synthesis and evaluation of new sulfur-containing L-arginine-derived inhibitors of nitric oxide synthase” (J Med Chem, 1999).
